Experimental data reported in publication PMC3182491 (Investigational new drugs, 2010).
Several values for one entry are separate records, joined by “and”; a condition that tells them apart may be missing. Equal entries are not always repeated.

What was measured:
[1] = Pharmacokinetics after single IV bolus in healthy dogs; type: in vivo; conditions: dog
In short: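 Six healthy hound dogs, crossover design with two-week washout. Test compound was freshly made at 15 mg/ml in 2-hydroxypropyl-β-cyclodextrin/sterile water and given at 1.0 mg/kg as a 10-min IV bolus. Jugular plasma was taken at 0-720 min and 24 h and assayed by LC-ES/MS/MS (deuterated internal standard). AUC and AUMC were taken by linear trapezoid extrapolated to infinity; A and B came from a two-compartment fit by residuals; Cls = dose/AUC.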

[2] = Pharmacokinetics after single oral administration in healthy dogs; type: in vivo; conditions: dog; for AUC o-inf. / Cmax / F (absolute oral bioavailability) / Oral clearance / Tmax / t1/2 K10 (terminal elimination half-life): 1 mg/kg oral
In short: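 Same six dogs in crossover, two-week washout. Test compound in 2-hydroxypropyl-β-cyclodextrin/sterile water was given once at 1.0 mg/kg as a 5-min oral slurry. Plasma was sampled at 0, 15, 30, 45, 60, 120, 240, 480, 720 min and 24 h and quantified by LC-ES/MS/MS. A one-compartment absorption model gave K01 and K10, Cmax and Tmax; Clo = dose/AUC0-inf; F = AUC oral/AUC IV × dose ratio.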

[3] = tested on: CA46 human B-cell lymphoma line; test: Annexin V-FITC/PI apoptosis detection by flow cytometry, CA46 cells; type: cell-based
In short: (§1)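 Cells were seeded at 100,000 per well in fresh medium holding 0, 5, 10 or 20 µM test compound, alongside a vehicle control. They were exposed 24 or 48 h at 37 °C, 5% CO2. Apoptosis was read by Annexin V-FITC/PI staining and flow cytometry, in triplicate. Lines were kept as suspensions in DMEM with P/S, plus 10% FBS (17-71, GL-1) or 20% FBS (CA46). Time and concentration effects were tested by 2-way ANOVA with Tukey or Dunnett post hoc.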

caspase-3 [4] = target: T1, caspase-3 (Canis lupus familiaris, UniProt Q8MKI5); test: Caspase-3 colorimetric assay in cell lysate, GL-1 cells; type: cell-based, canine; conditions: 10 or 20 µM, incubation ≤ 4 hours
T1 sequence (Q8MKI5 29-277): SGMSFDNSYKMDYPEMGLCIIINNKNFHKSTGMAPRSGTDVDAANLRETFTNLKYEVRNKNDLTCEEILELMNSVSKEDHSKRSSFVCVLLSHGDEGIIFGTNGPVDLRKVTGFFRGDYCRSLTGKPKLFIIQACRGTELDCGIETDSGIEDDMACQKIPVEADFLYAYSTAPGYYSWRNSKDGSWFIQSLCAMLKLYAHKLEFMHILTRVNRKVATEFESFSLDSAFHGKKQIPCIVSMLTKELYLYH
In short: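 Lymphoma cells were exposed to 10 or 20 µM test compound for 0, 1, 2, 4, 24 and 48 h at 37 °C, 5% CO2; hour 0 served as vehicle control. Lysates from 2 million cells per time point went into a colorimetric caspase-3 assay read at 405 nm, run in duplicate. Time points were compared to control by one-way ANOVA with Dunnett's test.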

[5] = Plasma concentration during 48-hour IV constant rate infusion in healthy dogs; type: in vivo; conditions: dog, IV CRI
[6] = tested on: GL-1 canine B-cell lymphoma line; test: Annexin V-FITC/PI apoptosis detection by flow cytometry, GL-1 cells; type: cell-based
In short: as §1

caspase-3 [7] = target: T2, caspase-3 (Homo sapiens, UniProt P42574); test: Caspase-3 colorimetric assay in cell lysate, CA46 cells; type: cell-based; conditions: 10 or 20 µM, incubation ≤ 4 hours
T2 sequence (P42574 29-277): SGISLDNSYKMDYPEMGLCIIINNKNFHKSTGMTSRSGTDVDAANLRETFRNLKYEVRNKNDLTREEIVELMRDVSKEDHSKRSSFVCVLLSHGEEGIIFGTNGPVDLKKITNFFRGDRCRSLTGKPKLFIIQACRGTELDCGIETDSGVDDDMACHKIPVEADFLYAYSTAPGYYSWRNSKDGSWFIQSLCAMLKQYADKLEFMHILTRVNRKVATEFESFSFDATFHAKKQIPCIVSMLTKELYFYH
In short: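 CA46 human B-cell lymphoma cells, grown in suspension in DMEM with 20% FBS and P/S at 37 °C, 5% CO2, were exposed to test compound at 10 or 20 µM for 0, 1, 2, 4, 24 and 48 h. Lysate from 2 million cells per time point was assayed with a colorimetric caspase-3 kit read at 405 nm, in duplicate. Activity was compared with vehicle-treated cells (hour 0) by one-way ANOVA and Dunnett's test.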

[8] = 1 mg/kg IV, individual dogs A-F, 1 mg/kg

C=CCc1cccc(/C=N/NC(=O)CN2CCN(Cc3ccccc3)CC2)c1O [PAC-1]
A (Y intercept, distribution phase) ([1]; 1 mg/kg IV, Mean ± SD, n=6): 1483.8 ± 723.0 ng/mL | AUC0-inf ([1]; 1 mg/kg IV, Mean ± SD, n=6): 1740 ± 309.6 ngxhr/ml | AUMC0-inf ([1]; 1 mg/kg IV, Mean ± SD, n=6): 4805 ± 1211 ngxhrxhr/ml | B (Y intercept, elimination phase) ([1]; 1 mg/kg IV, Mean ± SD, n=6): 249.0 ± 172.9 ng/mL | Cls (total body clearance) ([1]; 1 mg/kg IV, Mean ± SD, n=6): 9.578 ± 1.26 mL/min/kg | Vdc (volume of distribution in central compartment) ([1]; 1 mg/kg IV, Mean ± SD, n=6): 0.678 ± 0.254 L/kg | Vdss (volume of distribution at steady state) ([1]; 1 mg/kg IV, Mean ± SD, n=6): 1.643 ± 0.497 L/kg | Vdβ (volume of distribution in terminal elimination phase) ([1]; 1 mg/kg IV, Mean ± SD, n=6): 2.698 ± 0.865 L/kg | t1/2 β (terminal elimination half-life) ([1]; 1 mg/kg IV, Mean ± SD, n=6): 3.12 ± 0.67 h | A (Y intercept, distribution phase) [1, 8]: 1065 ng/mL and 2598 ng/mL and 908 ng/mL and 2199 ng/mL and 1119 ng/mL and 1014 ng/mL | AUC0-inf [1, 8]: 1730 ngxhr/ml and 2339 ngxhr/ml and 1468 ngxhr/ml and 1645 ngxhr/ml and 1709 ngxhr/ml and 1549 ngxhr/ml | AUMC0-inf [1, 8]: 4751 ngxhrxhr/ml and 6167 ngxhrxhr/ml and 3693 ngxhrxhr/ml and 3802 ngxhrxhr/ml and 4247 ngxhrxhr/ml and 6174 ngxhrxhr/ml | B (Y intercept, elimination phase) [1, 8]: 288 ng/ml and 584 ng/ml and 138 ng/ml and 176 ng/ml and 154 ng/ml (2×) | Cls (total body clearance) [1, 8]: 9.63 mL/min/kg and 7.13 mL/min/kg and 10 mL/min/kg and 10.1 mL/min/kg and 9.75 mL/min/kg and 10.8 mL/min/kg | Vdc (volume of distribution in central compartment) [1, 8]: 0.739 L/kg and 0.314 L/kg and 0.957 L/kg and 0.421 L/kg and 0.786 L/kg and 0.856 L/kg | Vdss (volume of distribution at steady state) [1, 8]: 1.587 L/kg and 1.127 L/kg and 1.715 L/kg and 1.405 L/kg and 1.454 L/kg and 2.574 L/kg | Vdβ (volume of distribution in terminal elimination phase) [1, 8]: 2.260 L/kg and 1.380 L/kg and 3.145 L/kg and 2.699 L/kg and 2.736 L/kg and 3.968 L/kg | t1/2 β (terminal half-life) [1, 8]: 2.71 h and 2.24 h and 3.20 h and 3.08 h and 3.24 h and 4.26 h | average peak plasma concentration ([1]; 1.0 mg/kg bolus IV, immediately following completion of infusion): 2.8 ± 0.6 µM | time of average peak plasma concentration following ingestion ([2]; 1.0 mg/kg oral): 45 min | AUC o-inf. ([2]; Mean ± SD, n=6): 310.5 ± 158.5 ng/mL/h | Cmax ([2]; Mean ± SD, n=6): 77.0 ± 37.5 ng/mL | F (absolute oral bioavailability) ([2]; Mean ± SD, n=6): 17.8 ± 9.5% | Oral clearance ([2]; Mean ± SD, n=6): 136 ± 79.6 L/h | Tmax ([2]; Mean ± SD, n=6): 0.84 ± 0.28 h | t1/2 K10 (terminal elimination half-life) ([2]; Mean ± SD, n=6): 2.08 ± 0.26 h | AUC o-inf. ([2]; individual dogs A-F, 1 mg/kg): 271 ng/mL/h and 408 ng/mL/h and 117 ng/mL/h and 508 ng/mL/h and 145 ng/mL/h and 414 ng/mL/h | Cmax ([2]; individual dogs A-F, 1 mg/kg): 63.9 ng/mL and 127 ng/mL and 31 ng/mL and 108 ng/mL and 43 ng/mL and 89 ng/mL | F (absolute oral bioavailability) ([2]; individual dogs A-F, 1 mg/kg): 16% and 17% and 8% (2×) and 31% and 27% | Oral clearance ([2]; individual dogs A-F, 1 mg/kg): 137 L/h and 77 L/h and 236 L/h and 61 L/h and 230 L/h and 75 L/h | Tmax ([2]; individual dogs A-F, 1 mg/kg): 1.09 h and 0.51 h and 0.90 h and 1.07 h and 0.45 h and 0.99 h | t1/2 K10 (terminal elimination half-life) ([2]; individual dogs A-F, 1 mg/kg): 2.02 h and 1.83 h and 1.86 h and 2.40 h and 1.97 h and 2.42 h | fraction of apoptotic cells ([3]; 24 hour exposure): 20–35% | apoptosis ([3]; 48 hour, 10 µM): ≥ 50% | cells undergone apoptosis ([3]; 48 hours, PAC-1 ≥10 µM): greater than 50% | caspase-3 activity in cell lysate vs vehicle-treated control cells (caspase-3 [4]): failed to significantly increase | plasma concentration after 6 hours of infusion ([5]; average LD 5.8 mg/kg and MD 2.3 mg/kg/hour, n=4): 10.7 ± 2.0 µM | plateau plasma concentration ([5]; following completion of the first 24 hours): ~ 18 µM | apoptosis ([6]; 48 hour, 10 µM): ~ 25% | cells remaining viable ([6]; 48 hours, 20 µM): ~ 60% | caspase-3 activity in cell lysate vs vehicle-treated control cells (caspase-3 [7]): failed to significantly increase
